# aDG glyco act: activators of alpha-DG glycosylation, primary screen, uHTS, Pro5-aDG cells, AlphaScreen; 360,000 tested, 0.22% active; alpha-DG glycosylation AlphaScreen (IIH6); 0% Pro5, 100% B10-LARGE cell signal; activation, % at 10 µM; AID 624168, 2012;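 active = activation of at least 8% versus controls, or a plate z-score of at least 8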;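 also: Pro5 are CHO cells carrying HIG-tagged alpha-DG that lacks glycosylation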
# GC-A act: GC-A stimulated cGMP production enhancers – HEK293 GC-A cells, cGMP TR-FRET, EC30 ANP, primary screen; Atrial natriuretic peptide receptor 1 (Homo sapiens), P16066; 0% at EC30 ANP, 100% saturating ANP; activation, % at 10 µM; 370,000 tested, 0.14% active; AID 1671463, 2021; in the data active = activation above about 40%
# Target sequence (P16066 whole entry, looked up): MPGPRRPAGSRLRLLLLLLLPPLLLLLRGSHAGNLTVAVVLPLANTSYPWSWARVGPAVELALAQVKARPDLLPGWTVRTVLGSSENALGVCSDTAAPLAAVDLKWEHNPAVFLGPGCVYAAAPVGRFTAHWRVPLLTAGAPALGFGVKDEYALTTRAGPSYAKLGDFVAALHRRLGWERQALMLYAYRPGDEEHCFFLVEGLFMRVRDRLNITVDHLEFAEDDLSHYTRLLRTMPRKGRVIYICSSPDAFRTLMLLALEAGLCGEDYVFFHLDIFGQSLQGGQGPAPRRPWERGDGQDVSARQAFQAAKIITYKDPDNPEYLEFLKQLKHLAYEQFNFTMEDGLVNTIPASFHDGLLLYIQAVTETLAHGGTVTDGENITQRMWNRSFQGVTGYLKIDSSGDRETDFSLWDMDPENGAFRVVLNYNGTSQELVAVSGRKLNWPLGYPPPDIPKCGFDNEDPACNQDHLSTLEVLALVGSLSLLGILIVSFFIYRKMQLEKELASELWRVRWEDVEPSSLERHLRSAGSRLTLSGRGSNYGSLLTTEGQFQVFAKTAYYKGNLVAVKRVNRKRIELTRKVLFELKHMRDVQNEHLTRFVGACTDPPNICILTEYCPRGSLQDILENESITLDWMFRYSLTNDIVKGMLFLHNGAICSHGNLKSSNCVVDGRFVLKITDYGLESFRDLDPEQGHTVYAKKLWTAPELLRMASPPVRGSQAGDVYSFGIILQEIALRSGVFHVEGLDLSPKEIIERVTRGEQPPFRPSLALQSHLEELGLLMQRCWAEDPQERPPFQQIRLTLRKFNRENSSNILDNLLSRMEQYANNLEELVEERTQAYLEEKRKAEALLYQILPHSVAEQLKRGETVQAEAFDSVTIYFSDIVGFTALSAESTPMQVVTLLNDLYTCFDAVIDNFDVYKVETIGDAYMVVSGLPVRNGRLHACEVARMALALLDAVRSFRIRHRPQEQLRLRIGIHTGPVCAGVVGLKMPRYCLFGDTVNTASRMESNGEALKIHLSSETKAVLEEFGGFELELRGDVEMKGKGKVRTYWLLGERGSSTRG
# GRIN3A LBD mod: binders of NR3A ligand-binding domain, primary screen, biophysical, differential scanning fluorimetry, uHTS. Glutamate receptor ionotropic, NMDA 3A (GRIN3A) ligand-binding domain. NR3A LBD differential scanning fluorimetry, Tm shift; 0% = protein alone, 100% = glycine-bound protein. Tm shift relative to glycine control, % at 25 µM. 340,000 tested, 2.5% active;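 active = melting temperature shift of at least 10% of the positive control shift, at one fixed dose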
# Lipid droplet: inhibitors of hepatocyte lipid droplet formation, primary screen, imaging, high-throughput imaging, BODIPY stain. AML12 mouse hepatocytes, oleate lipid droplets. inhibition, % at 6.5 µM. 240,000 tested, 0.4% active;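 active = lipid droplet intensity inhibited by at least 50%, with more than 500 cells counted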
#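 Technique: fluorescence imaging, 20x objective, two fields per well / Assay system: AML12 hepatocytes (mouse) / Measure: % inhibition of lipid droplet signal / Doses: 6.5 µM single-point dosing / Incubation: overnight exposure / Reagent: 100 µM oleic acid challenge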
# GC-B act: human GC-B receptor activators, primary screen, HEK293 GC-B cells, cGMP TR-FRET, EC30 CNP | Atrial natriuretic peptide receptor 2 (Homo sapiens), P20594 | 0% at EC30 CNP, 100% saturating CNP | activation, % at 10 µM | 370,000 tested, 0.11% active | AID 1920062, 2024;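 active = activation at 10 µM reaching about 35% in either raw or pattern-adjusted values, limit read from the data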
# GASC-1 inh: inhibitors of GASC-1 histone demethylase, primary screen, biochemical, fluorescence, DELFIA europium; inhibition, % at 2.35 µM; GST-JMJD2C(1-420) H3K9me3 demethylation; AID 2099, 2009; Lysine-specific demethylase 4C (Homo sapiens), Q9H3R0; 330,000 tested, 0.069% active;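 active = more than half of a compound's replicate wells show inhibition beyond 50%, single wells judged on their own value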;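 also: signal counts dimethyl H3K9 product captured on neutravidin plate; 0% = median of DMSO wells and 100% = 0.3 times that DMSO median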
# The depositor's hits bear a star; . = not tested or not shown. A selection: hits, their analogues and other compounds. The true share with any hit is near 3%.
SMILES,aDG glyco act,GC-A act,GRIN3A LBD mod,Lipid droplet,GC-B act,GASC-1 inh
CCc1cc2c(=O)c(-c3nc4ccccc4n3C)c(C)oc2c(CN2CCN(C)CC2)c1O,.,.,.,-9.6,.,-6.4
COc1ccc(/C=C/C(Cc2cccc(C(C)=O)c2)c2ccc(C)cc2)cc1 (stereo not drawn),.,-2.6,.,.,3.0,.
Nc1cccc(Oc2c(F)c(F)c(Oc3cccc(N)c3)c(F)c2F)c1,-0.2,1.5,22.8*,-26.0,5.6,-11.0
Cc1ccc(NS(=O)(=O)c2cc([N+](=O)[O-])ccc2NNC(=S)Nc2cc(C)ccc2C)c(C)c1,-0.7,0.5,20.5*,-54.2,8.8,-0.6
CCOc1ccc(-c2c(C(=O)N/N=C/c3ccc(OC)cc3)nnn2-c2nonc2N)cc1,-0.2,-0.5,-7.0,3.5,3.4,-135.1
CS(=O)(=O)c1ccc(C(=O)OCC(=O)NC(=O)C2CCCCC2)cc1[N+](=O)[O-],0.1,8.6,18.9*,0.4,8.7,-3.8
Clc1ccc(/C=C/c2nc3ccccc3[nH]2)c(Cl)c1,0.3,7.7,17.1*,.,-3.6,-1.6
O=C(OCc1csc(Nc2ccccc2)n1)c1ccc(Cl)cc1,-0.1,3.0,10.7*,-0.7,2.7,-1.2
Cc1cc(C(=O)N/N=C/C=C/c2ccccc2)n[nH]1,-0.2,3.7,-429.0,3.7,-3.1,1.5
NC(=O)c1ccc(-c2noc(-c3ccccc3F)n2)cc1,-0.1,-2.1,-1.9,.,-9.8,7.3
COc1cc(Cl)ccc1OCc1cc(C(=O)N2C[C@@H]3CCC[C@H]2C3)no1,-0.2,-0.3,0.4,-21.9,4.1,-3.1
Cc1cc(=O)oc2cc(OCc3ccc(S(=O)(=O)N4CCOCC4)cc3)ccc12,0.2,-9.0,18.1*,12.2,-1.0,-9.0
O=C(NCCc1ccncc1)Nc1ccccc1,-0.3,6.5,0.0,-12.7,4.9,7.0
Cc1ccc(NC(=O)c2cc(S(=O)(=O)NCCC3=CCCCC3)ccc2F)cc1,2.1,-1.9,14.4*,9.4,-4.5,44.1
C=CCNC(=O)CN1C(=O)CSc2ccc(S(=O)(=O)N3CCOCC3)cc21,-0.1,2.9,.,.,-3.9,.
CC(C)CN1C(=O)/C(=C/c2c(N3CCc4ccccc4C3)nc3ccccn3c2=O)SC1=S,.,.,.,119.7*,.,.
CCOC(=O)[C@]12CCCCC/C=C\1N(Cc1ccc(OC)cc1)C(=O)[C@H]2CC(=O)N1CCSCC1,.,-3.5,.,.,-7.9,.
O=C1N=c2ccccc2=C1c1sc(=S)n(CC2CCCO2)c1O (stereo not drawn),0.9,-1.5,15.2*,6.2,-4.5,3.6
CC(C)(C)NC(=O)C[C@H]1C[C@H](C(=O)N2CCOCC2)[C@@]2(C)c3[nH]c4ccc(Cl)cc4c3CCN2C1=O,-0.1,1.1,1.6,.,-9.8,.
COC(=O)c1ccc2[nH]c3cccc(/C(=C/c4ccccc4)c4ccccc4)c3c2c1,-0.2,-4.4,24.0*,.,-1.6,-4.6
N#C/C(=N\Nc1ccc(S(=O)(=O)N2CCc3ccccc32)cc1)C(N)=S,-0.8,-2.6,23.3*,21.5,2.0,-10.4
Cc1ccc(C(=O)/C=C/c2cc(C#N)n(C)c2C)cc1,0.1,3.2,9.4,5.1,-6.0,17.2
CC(=O)Nc1cccc(C(=O)/C=C/c2ccc(N(C)C)cc2)c1,0.2,5.6,18.3*,30.7,-1.6,0.5
CN(C)c1ccc(/C=N/NC(=O)c2nnn(-c3nonc3N)c2COc2ccc(F)cc2)cc1,-0.1,4.1,11.1*,-3.5,0.6,0.8
COc1cc(/C=N/NC(=O)c2cccc(S(=O)(=O)N3CCCC3)c2)ccc1O,-0.1,-1.6,14.8*,.,0.2,-8.0
SMILES,aDG glyco act,GC-A act,GRIN3A LBD mod,Lipid droplet,GC-B act,GASC-1 inh
O=C(CN1CCCCC1)Nc1nc(-c2ccccc2)cs1,0.1,7.9,8.7,.,1.1,-3.9
O=[N+]([O-])c1cccc(/C=N/Nc2cc(Cl)nc(-c3ccccc3)n2)c1,3.0,1.0,28.0*,.,-2.0,5.7
Cc1ccc(C(=O)Nc2ccc(OCc3ccccc3)cc2)s1,-0.1,-0.1,14.8*,15.8,-4.8,9.0
COc1cc(Cl)ccc1OCc1cc(C(=O)N2C[C@H]3CC[C@H]2C3)no1,0.1,4.2,12.6*,-9.5,-3.4,-1.9
COc1cccc(C(=O)N[C@H](C(=O)N2CCC[C@H]2C(=O)NCc2ccccc2)c2ccccc2)c1,.,-2.6,.,.,-2.8,.
O=C(COC(=O)/C=C/c1cccs1)Nc1ccc(F)cc1,-0.2,-0.8,16.1*,.,3.4,.
O=C(CSc1ccccc1)NC1CCCCN(Cc2cccc(Cl)c2)C1=O (stereo not drawn),.,2.3,.,.,0.7,.
CCOC(=O)[C@]12CCCC3=C1N(CCC3)C(=O)[C@@H](CC(=O)N1CCCCC1)C2,.,3.3,.,.,5.0,.
CCOCCCNc1nc2c(C)cccn2c(=O)c1/C=C1\SC(=S)N(CC(C)C)C1=O,0.2,4.2,1.5,.,-5.1,-3.8
COc1cc2c(cc1OC)C(C)N(C(=O)c1cc(C)on1)CC2 (stereo not drawn),-0.2,-0.7,13.0*,-124.2,-1.3,4.3
O=c1[nH]cnc2sc3c(c12)CN(Cc1ccccc1)CC3,0.0,.,-1.1,-0.9,.,4.5
COc1cc(/C=C(\CCC(=O)O)c2nc3ccccc3s2)ccc1OCC(=O)Nc1c(Cl)cccc1Cl,-0.1,-5.5,4.9,.,-0.1,3.6
CCN(C[C@H]1N[C@@](Cc2ccccc2)(C(=O)OC)[C@H]2C(=O)N(Cc3ccccc3)C(=O)[C@@H]12)S(=O)(=O)c1ccccc1,0.1,-0.9,2.4,.,-6.4,60.6*
CSc1ccc(/C=C/C(=O)c2ccc(O)cc2)cc1,1.4,-1.6,10.9*,1.5,-1.8,15.9
Cc1ccc(S(=O)(=O)N2C[C@H]3C(=O)C[C@@H]4C(=O)N(c5ccccc5)C(=O)[C@@H]4[C@@H]3C[C@H]2c2cccs2)cc1,-0.2,-1.8,.,.,-1.4,.
Cc1cccc(NC(=S)N/N=C/c2ccc(Cl)c([N+](=O)[O-])c2)c1,-0.1,17.5,4.5,.,0.2,-6.6
CCCCCCCCN1C(=O)[C@@H](CC(=O)NCC23CC4CC(CC(C4)C2)C3)C[C@@]2(C(=O)OC)C1=C[C@H](C(C)(C)C)O[C@@H]2C,.,1.7,.,.,11.7,.
O=C(Nc1nc(-c2ccc(Cl)s2)cs1)c1ccncc1,2.4,.,-8.3,.,.,-0.9
CCOc1ccccc1C(=O)Nc1cc(Cl)ccc1O,0.0,-3.7,15.7*,1.1,-5.8,-3.5
Cc1ccc(-c2cc(C(=O)Nc3cccnc3)[nH]n2)c(O)c1C,0.2,-7.4,28.2*,-25.5,-4.2,-3.8
O=[N+]([O-])c1ccc(N/N=C/c2ccc[nH]2)cc1,1.0,-5.5,25.1*,6.9,-4.4,0.9

# Bioassay records deposited in PubChem by several laboratories.
